What all share (type): functional
In assay [1] the test system is Staphylococcus aureus. In words: Antibacterial activity against methicillin-susceptible Staphylococcus aureus Xen29 infected neutropenic CD1 mouse assessed as mortality at 100 mg/kg, po within 24 hrs. The settings on record: Xen29, 24 h. Put shortly:
(§1)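 Female CD-1 mice (20–25 g) were made neutropenic with cyclophosphamide i.p. at 150 mg/kg 4 days and 100 mg/kg 1 day before infection. They were infected i.p. with a lethal dose of lux strain (2 × 10^7 to 5 × 10^8 CFU/mouse) suspended in 6% hog gastric mucin. A single s.c. or gavage dose was given 1 h later. Survivors were counted daily for 7 days, n=5/group.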

Assay [2] has as its system Staphylococcus aureus. The assay is described as follows: Antibacterial activity against methicillin-susceptible Staphylococcus aureus Xen29 infected neutropenic CD1 mouse assessed as mortality at 100 mg/kg, po after 4 days. Put shortly:
as §1

Assay [3] has as its system Staphylococcus aureus. In words: Antibacterial activity against methicillin-resistant Staphylococcus aureus Xen1 infected neutropenic CD1 mouse assessed as mortality at 100 mg/kg, po after 4 days. Put shortly: as §1
The test system of assay [4] is Staphylococcus aureus. In words: Antibacterial activity against methicillin-resistant Staphylococcus aureus Xen1 infected neutropenic CD1 mouse assessed as mortality at 100 mg/kg, po within 24 hrs. The settings on record: Xen1, 24 h. The essentials: as §1
Assay [5] has as its system Staphylococcus aureus. In words: Antimicrobial activity against bioluminescent methicillin-susceptible Staphylococcus aureus Xen29. Put shortly: (§2)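 MIC by broth microdilution following CLSI guidelines against bioluminescent lux-carrying strains (Xen-1 plasmid-borne lux, Xen-29 chromosomal lux), grown overnight in Mueller-Hinton broth at 37°C.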
Assay [6] concerns Staphylococcus aureus. In words: Protection against methicillin-susceptible Staphylococcus aureus Xen29 infection in nonneutropenic CD1 mouse at 100 mg/kg, po after 7 days. The essentials: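 Female CD-1 mice (20–25 g, n = 5/group) were given an i.p. lethal inoculum of lux-bearing MSSA Xen-29 (2 × 10^7 to 5 × 10^8 CFU/mouse) suspended in 6% hog gastric mucin. A single dose was given by gavage 1 h after inoculation. Survival was recorded daily for 7 days after inoculation.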

Assay [7] deals with Staphylococcus aureus. In words: Antimicrobial activity against bioluminescent methicillin-resistant Staphylococcus aureus Xen1. The essentials:
as §2

Assay [8] relates to Staphylococcus aureus. The assay is described as follows: Reduction in bioluminescent methicillin-sensitive Staphylococcus aureus Xen29 in neutropenic CD1 mouse with peritonitis at 100 mg/kg, sc after 5 hrs relative to control. Further details: scale not given: the % may be the effect or the level left. The settings on record: route subcutaneous. Put shortly:
(§3)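 Neutropenia was induced with cyclophosphamide 150 mg/kg i.p. at day −4 and 100 mg/kg i.p. at day −1. Mice were then infected i.p. with Xen-29 (2 × 10^7 to 5 × 10^8 CFU) in 6% mucin (n = 5/group) and dosed once, s.c. or by gavage, at 1 h. Luminescence was imaged hourly under anesthesia, 0–5 h postdosing. Mean region-of-interest flux is given as percent reduction versus time-matched saline (10 ml/kg s.c.) controls.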

The test system of assay [9] is Staphylococcus aureus. The assay is described as follows: Reduction in bioluminescent methicillin-sensitive Staphylococcus aureus Xen29 in immunocompetent CD1 mouse with peritonitis at 100 mg/kg, sc after 3 hrs relative to control. Further details: scale not given: the % may be the effect or the level left. The settings on record: route subcutaneous. Put shortly: (§4)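 Peritonitis in healthy female CD-1 mice (n = 5/group): i.p. Xen-29 (2 × 10^7 to 5 × 10^8 CFU) in 6% mucin, then a single s.c. or gavage dose at 1 h. Controls got saline 10 ml/kg s.c. Mice were anesthetized hourly (pentobarbital 60 mg/kg i.p. or isoflurane) and imaged ventral side up for 1–5 min, to 5 h postdosing. Total flux (photons/s/cm2) over the infected region was averaged per group. Percent reduction is versus time-matched saline controls.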

Assay [10] deals with Staphylococcus aureus. In words: Reduction in bioluminescent methicillin-sensitive Staphylococcus aureus Xen29 in neutropenic CD1 mouse with peritonitis at 100 mg/kg, sc after 3 hrs relative to control. The arrangement: scale not given: the % may be the effect or the level left. The settings on record: route subcutaneous. Put shortly: as §3
For assay [11], the system named is Staphylococcus aureus. In words: Reduction in bioluminescent methicillin-sensitive Staphylococcus aureus Xen29 in neutropenic CD1 mouse with peritonitis at 100 mg/kg, sc after 2 hrs relative to control. The arrangement: scale not given: the % may be the effect or the level left. The settings on record: route subcutaneous. Put shortly:
as §3

Assay [12] concerns Staphylococcus aureus. In words: Antibacterial activity against methicillin-susceptible Staphylococcus aureus Xen29 infected nonneutropenic CD1 mouse assessed as mouse survival at 50 mg/kg, sc after 7 days. The settings on record: 168 h, route subcutaneous. Put shortly:
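Healthy female CD-1 mice (20–25 g) were infected i.p. with a lethal dose of lux strain (2 × 10^7 to 5 × 10^8 CFU/mouse) from an overnight Mueller-Hinton culture suspended in 6% hog gastric mucin. A single s.c. dose was given 1 h post-inoculation. Survival was recorded daily for 7 days, n=5/group.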

Assay [13] deals with Staphylococcus aureus. In words: Reduction in bioluminescent methicillin-sensitive Staphylococcus aureus Xen29 in immunocompetent CD1 mouse with peritonitis at 100 mg/kg, sc relative to control. Further details: scale not given: the % may be the effect or the level left. The note with it: route subcutaneous. Put shortly:
as §4

In assay [14] the test system is Staphylococcus aureus. The assay is described as follows: Reduction in bioluminescent methicillin-sensitive Staphylococcus aureus Xen29 in immunocompetent CD1 mouse with peritonitis at 100 mg/kg, sc after 5 hrs relative to control. Further details: scale not given: the % may be the effect or the level left. The note with it: route subcutaneous. The essentials:
as §4

Assay [15] concerns Staphylococcus aureus. The assay is described as follows: Reduction in bioluminescent methicillin-sensitive Staphylococcus aureus Xen29 in immunocompetent CD1 mouse at 100 mg/kg, sc after 4 hrs relative to control. The arrangement: scale not given: the % may be the effect or the level left. The settings on record: route subcutaneous. Put shortly:
as §4

In assay [16] the test system is Staphylococcus aureus. The assay is described as follows: Reduction in bioluminescent methicillin-sensitive Staphylococcus aureus Xen29 in neutropenic CD1 mouse with peritonitis at 100 mg/kg, sc after 4 hrs relative to control. The arrangement: scale not given: the % may be the effect or the level left. The note with it: route subcutaneous. The essentials:
as §3

Converted amounts (≈) assume the structure as drawn.

`CN[C@H](CC(C)C)C(=O)N[C@H]1C(=O)N[C@@H](CC(N)=O)C(=O)N[C@H]2C(=O)N[C@H]3C(=O)N[C@H](C(=O)N[C@H](C(=O)O)c4cc(O)cc(O)c4-c4cc3ccc4O)[C@H](O)c3ccc(c(Cl)c3)Oc3cc2cc(c3O[C@@H]2O[C@H](CO)[C@@H](O)[C@H](O)[C@H]2O[C@H]2C[C@](C)(N)[C@H](O)[C@H](C)O2)Oc2ccc(cc2Cl)[C@H]1O` [VANCOMYCIN]: the survival at 100 mg/kg with Staphylococcus aureus [1] and in the assay on Staphylococcus aureus [4] was 100% each time. Besides, the Activity in the assay with Staphylococcus aureus [2] and in the assay with Staphylococcus aureus [3] was 100% in each case.
As to `CCOc1ccc2ccccc2c1C(=O)N[C@@H]1C(=O)N2[C@@H]1SC(C)(C)[C@@H]2C(=O)O` [NAFCILLIN], the minimal inhibitory concentration (MIC) was determined as 0.5 µg/mL (≈ 1.21 µM) against Staphylococcus aureus [5] and 64 µg/mL (≈ 154 µM) with Staphylococcus aureus [7]. Besides, the Activity in the assay with Staphylococcus aureus [6] is given as 100%; in the assay with Staphylococcus aureus [8], 99.2%; in the assay on Staphylococcus aureus [9], 93%; in the assay with Staphylococcus aureus [10], 95.6%; in the assay on Staphylococcus aureus [11], 84%; in the assay on Staphylococcus aureus [13], 82%. For the same molecule, the values for the Activity in the assay on Staphylococcus aureus [14], with Staphylococcus aureus [15] and in the assay on Staphylococcus aureus [16] were 98%, 96% and 98.3%, respectively. The survival at 100 mg/kg with Staphylococcus aureus [1] and with Staphylococcus aureus [4] was 100% in each case. Besides, in the assay on Staphylococcus aureus [12], the survival at 50 mg/kg worked out at 100%.

One may read the MIC as the lowest concentration that inhibits growth of the organism.

(Values after ChEMBL document CHEMBL1144463, “Rapid bactericidal activity of daptomycin against methicillin-resistant and methicillin-susceptible Staphylococcus aureus peritonitis in mice as measured with bioluminescent bacteria” (2007).)
